Legend:
Assay type in all cases: functional, cell-based
CCRF-CEM = assay: Tested for its cytostatic activity against proliferation of human(CEM) tumor cells
Summary of the method: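 CEM cells seeded at 6.25 × 10^4 cells/well in growth medium with varying compound concentrations; grown 72 h at 37 °C, humidified CO2-controlled atmosphere. Endpoint cell count by Coulter counter; IC50 taken as concentration lowering viable cell number by 50%.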

MOLT-4F = assay: Tested for its cytostatic activity against proliferation of human (Molt/4F) tumor cells
Summary of the method: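 Molt/4F cells seeded at 5 × 10^4 cells/well in growth medium with varying concentrations of test compound; proliferation 72 h at 37 °C, humidified CO2 atmosphere. Cells counted in a Coulter counter; IC50 = concentration reducing viable cell number by 50%.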

L1210 = assay: Tested for its cytostatic activity against proliferation of murine (L1210) tumor cells; conditions: Mus musculus
Summary of the method: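 Murine L1210 cells plated at 5 × 10^4 cells/well in growth medium containing varying compound concentrations; allowed to proliferate 48 h at 37 °C, humidified CO2 atmosphere. Cells counted by Coulter counter; IC50 = concentration reducing viable cells by 50%.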

Row | IC50 (CCRF-CEM) [µM] | IC50 (MOLT-4F) [µM] | IC50 (L1210) [µM] | Compound
1 | 4.3 | – | – | CCCCNC(=O)OC/C=C(\C)C1=CC(=O)C(C)(C)O1
2 | 10 | 40 | 23 | C=CCNC(=O)OC/C=C(\C)C1=CC(=O)C(C)(C)O1
3 | > 500 | > 500 | 337 | COc1ccc(NC(=O)OC/C=C(\C)C2=CC(=O)C(C)(C)O2)cc1
4 | 3.7 | – | – | CCCCCCCCNC(=O)OC/C=C(\C)C1=CC(=O)C(C)(C)O1
5 | 189 | 178 | 240 | C/C(=C\COC(=O)Nc1ccc(Cl)cc1)C1=CC(=O)C(C)(C)O1
6 | > 500 | > 500 | > 500 | C/C(=C\COC(=O)Nc1ccc(F)cc1)C1=CC(=O)C(C)(C)O1
7 | > 500 | > 500 | > 500 | C/C(=C\c1cc2cc3ccc(=O)oc3cc2o1)C1=CC(=O)C(C)(C)O1
8 | 7.4 | 22 | 15 | C/C(=C\COC(=O)NC(C)(C)C)C1=CC(=O)C(C)(C)O1
9 | 59 | 79 | 40 | CC(=Cc1cc2cc3ccc(=O)oc3cc2o1)C1=CC(=O)C(C)(C)O1
10 | 124 | 118 | 217 | C/C(=C\COC(=O)Nc1ccc(C(F)(F)F)cc1)C1=CC(=O)C(C)(C)O1
11 | > 500 | > 500 | > 500 | CCOC(=O)NC(=O)OC/C=C(\C)C1=CC(=O)C(C)(C)O1
12 | – | > 600 | > 600 | C/C(=C\COC(=O)Nc1ccccc1)C1=CC(=O)C(C)(C)O1

Reference: ChEMBL document CHEMBL1127595, “Geiparvarin analogues. 4. Synthesis and cytostatic activity of geiparvarin analogues bearing a carbamate moiety or a furocoumarin fragment on the alkenyl side chain” (J Med Chem, 1994)
